Test results taken from ChEMBL document CHEMBL1154674, “Synthesis and evaluation of three 18F-labeled aminophenylbenzothiazoles as amyloid imaging agents” (J Med Chem, 2009).

Tests used:
Format in all cases: ADME, organism-based
Liver [1] = experiment: Drug level in NMRI mouse liver assessed as standard uptake value at 3.7 MBq/mL, iv after 60 mins by gamma counting; conditions: in vivo, 1 h
In short: (§1)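 Male NMRI mice (30-40 g) were anaesthetised with isoflurane. Each received 0.1 mL of HPLC-purified tracer, diluted in 0.9% NaCl to 3.7 MBq/mL (ethanol ≤10%), via a tail vein. Mice were decapitated at 2 or 60 min. Organs were dissected, weighed and γ-counted with background correction. SUV = (organ cpm/organ weight)/(total recovered counts/body weight). Blood mass was taken as 7% of body mass.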

[2] = Biodistribution in NMRI mouse cerebrum assessed per gram of tissue at 3.7 MBq/mL, iv after 2 mins by gamma counting; conditions: in vivo
In short: (§2)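 Male NMRI mice (30-40 g) under isoflurane (1.5-2.5% in oxygen) got 0.1 mL of HPLC-purified tracer diluted with 0.9% NaCl to 3.7 MBq/mL (ethanol ≤10%) via tail vein. Mice were decapitated at 2 or 60 min p.i., and organs, blood and urine were weighed and γ-counted. Values are background-corrected %ID or %ID/g, with blood mass taken as 7% of body mass.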

Cerebellum [3] = experiment: Biodistribution in NMRI mouse cerebellum at 3.7 MBq/mL, iv after 2 mins by gamma counting; conditions: in vivo; in short: as §2
[4] = Drug level in NMRI mouse cerebrum assessed as standard uptake value at 3.7 MBq/mL, iv after 2 mins by gamma counting; conditions: in vivo; in short: as §1
Kidney [5] = experiment: Drug level in NMRI mouse kidney assessed as standard uptake value at 3.7 MBq/mL, iv after 2 mins by gamma counting; conditions: in vivo; in short: as §1
Liver [6] = experiment: Biodistribution in NMRI mouse liver at 3.7 MBq/mL, iv after 2 mins by gamma counting; conditions: in vivo; in short: as §2
Intestine [7] = experiment: Biodistribution in NMRI mouse intestine at 3.7 MBq/mL, iv after 2 mins by gamma counting; conditions: in vivo; in short: as §2
[8] = Biodistribution in NMRI mouse spleen/pancreas at 3.7 MBq/mL, iv after 2 mins by gamma counting; conditions: in vivo; in short: as §2
[9] = Biodistribution in NMRI mouse spleen/pancreas at 3.7 MBq/mL, iv after 60 mins by gamma counting; conditions: in vivo, 1 h; in short: as §2
Blood [10] = experiment: Drug level in NMRI mouse blood assessed as standard uptake value at 3.7 MBq/mL, iv after 2 mins by gamma counting; conditions: in vivo; in short: as §1
Lung [11] = experiment: Biodistribution in NMRI mouse lung assessed per gram of tissue at 3.7 MBq/mL, iv after 60 mins by gamma counting; conditions: in vivo, 1 h; in short: as §2
Stomach [12] = experiment: Biodistribution in NMRI mouse stomach at 3.7 MBq/mL, iv after 2 mins by gamma counting; conditions: in vivo; in short: as §2
Heart [13] = experiment: Drug level in NMRI mouse heart assessed as standard uptake value at 3.7 MBq/mL, iv after 60 mins by gamma counting; conditions: in vivo, 1 h; in short: as §1
Heart [14] = experiment: Biodistribution in NMRI mouse heart assessed per gram of tissue at 3.7 MBq/mL, iv after 60 mins by gamma counting; conditions: in vivo, 1 h; in short: as §2
Stomach [15] = experiment: Biodistribution in NMRI mouse stomach at 3.7 MBq/mL, iv after 60 mins by gamma counting; conditions: in vivo, 1 h; in short: as §2
Blood [16] = experiment: Biodistribution in NMRI mouse blood assessed per gram of tissue at 3.7 MBq/mL, iv after 60 mins by gamma counting; conditions: in vivo, 1 h; in short: as §2
Cerebellum [17] = experiment: Biodistribution in NMRI mouse cerebellum at 3.7 MBq/mL, iv after 60 mins by gamma counting; conditions: in vivo, 1 h; in short: as §2
Blood [18] = experiment: Biodistribution in NMRI mouse blood at 3.7 MBq/mL, iv after 60 mins by gamma counting; conditions: in vivo, 1 h; in short: as §2
Lung [19] = experiment: Biodistribution in NMRI mouse lung at 3.7 MBq/mL, iv after 60 mins by gamma counting; conditions: in vivo, 1 h; in short: as §2
Liver [20] = experiment: Biodistribution in NMRI mouse liver at 3.7 MBq/mL, iv after 60 mins by gamma counting; conditions: in vivo, 1 h; in short: as §2
Liver [21] = experiment: Biodistribution in NMRI mouse liver assessed per gram of tissue at 3.7 MBq/mL, iv after 60 mins by gamma counting; conditions: in vivo, 1 h; in short: as §2
[22] = Biodistribution in NMRI mouse cerebrum at 3.7 MBq/mL, iv after 2 mins by gamma counting; conditions: in vivo; in short: as §2
Lung [23] = experiment: Biodistribution in NMRI mouse lung at 3.7 MBq/mL, iv after 2 mins by gamma counting; conditions: in vivo; in short: as §2
Kidney [24] = experiment: Biodistribution in NMRI mouse kidney assessed per gram of tissue at 3.7 MBq/mL, iv after 60 mins by gamma counting; conditions: in vivo, 1 h; in short: as §2
Heart [25] = experiment: Drug level in NMRI mouse heart assessed as standard uptake value at 3.7 MBq/mL, iv after 2 mins by gamma counting; conditions: in vivo; in short: as §1
Liver [26] = experiment: Drug level in NMRI mouse liver assessed as standard uptake value at 3.7 MBq/mL, iv after 2 mins by gamma counting; conditions: in vivo; in short: as §1
Intestine [27] = experiment: Biodistribution in NMRI mouse intestine at 3.7 MBq/mL, iv after 60 mins by gamma counting; conditions: in vivo, 1 h; in short: as §2
Cerebellum [28] = experiment: Biodistribution in NMRI mouse cerebellum assessed per gram of tissue at 3.7 MBq/mL, iv after 60 mins by gamma counting; conditions: in vivo, 1 h; in short: as §2
[29] = Biodistribution in NMRI mouse cerebrum at 3.7 MBq/mL, iv after 60 mins by gamma counting; conditions: in vivo, 1 h; in short: as §2
[30] = Drug level in NMRI mouse cerebrum assessed as standard uptake value at 3.7 MBq/mL, iv after 60 mins by gamma counting; conditions: in vivo, 1 h; in short: as §1
Blood [31] = experiment: Biodistribution in NMRI mouse blood assessed per gram of tissue at 3.7 MBq/mL, iv after 2 mins by gamma counting; conditions: in vivo; in short: as §2
Heart [32] = experiment: Biodistribution in NMRI mouse heart at 3.7 MBq/mL, iv after 2 mins by gamma counting; conditions: in vivo; in short: as §2
Blood [33] = experiment: Drug level in NMRI mouse blood assessed as standard uptake value at 3.7 MBq/mL, iv after 60 mins by gamma counting; conditions: in vivo, 1 h; in short: as §1
Kidney [34] = experiment: Biodistribution in NMRI mouse kidney at 3.7 MBq/mL, iv after 2 mins by gamma counting; conditions: in vivo; in short: as §2
Liver [35] = experiment: Biodistribution in NMRI mouse liver assessed per gram of tissue at 3.7 MBq/mL, iv after 2 mins by gamma counting; conditions: in vivo
[36] = Biodistribution in NMRI mouse urine at 3.7 MBq/mL, iv after 2 mins by gamma counting; conditions: in vivo; in short: as §2
Heart [37] = experiment: Biodistribution in NMRI mouse heart at 3.7 MBq/mL, iv after 60 mins by gamma counting; conditions: in vivo, 1 h; in short: as §2
Kidney [38] = experiment: Biodistribution in NMRI mouse kidney assessed per gram of tissue at 3.7 MBq/mL, iv after 2 mins by gamma counting; conditions: in vivo; in short: as §2
[39] = Drug level in NMRI mouse spleen/pancreas assessed as standard uptake value at 3.7 MBq/mL, iv after 60 mins by gamma counting; conditions: in vivo, 1 h; in short: as §1
Kidney [40] = experiment: Biodistribution in NMRI mouse kidney at 3.7 MBq/mL, iv after 60 mins by gamma counting; conditions: in vivo, 1 h; in short: as §2
Kidney [41] = experiment: Drug level in NMRI mouse kidney assessed as standard uptake value at 3.7 MBq/mL, iv after 60 mins by gamma counting; conditions: in vivo, 1 h; in short: as §1
Cerebellum [42] = experiment: Biodistribution in NMRI mouse cerebellum assessed per gram of tissue at 3.7 MBq/mL, iv after 2 mins by gamma counting; conditions: in vivo; in short: as §2
Blood [43] = experiment: Biodistribution in NMRI mouse blood at 3.7 MBq/mL, iv after 2 mins by gamma counting; conditions: in vivo; in short: as §2
Lung [44] = experiment: Biodistribution in NMRI mouse lung assessed per gram of tissue at 3.7 MBq/mL, iv after 2 mins by gamma counting; conditions: in vivo; in short: as §2
[45] = Biodistribution in NMRI mouse cerebrum assessed per gram of tissue at 3.7 MBq/mL, iv after 60 mins by gamma counting; conditions: in vivo, 1 h; in short: as §2
[46] = Biodistribution in NMRI mouse urine at 3.7 MBq/mL, iv after 60 mins by gamma counting; conditions: in vivo, 1 h; in short: as §2
Cerebellum [47] = experiment: Drug level in NMRI mouse cerebellum assessed as standard uptake value at 3.7 MBq/mL, iv after 2 mins by gamma counting; conditions: in vivo; in short: as §1
[48] = Drug level in NMRI mouse spleen/pancreas assessed as standard uptake value at 3.7 MBq/mL, iv after 2 mins by gamma counting; conditions: in vivo; in short: as §1
Heart [49] = experiment: Biodistribution in NMRI mouse heart assessed per gram of tissue at 3.7 MBq/mL, iv after 2 mins by gamma counting; conditions: in vivo; in short: as §2
Lung [50] = experiment: Drug level in NMRI mouse lung assessed as standard uptake value at 3.7 MBq/mL, iv after 60 mins by gamma counting; conditions: in vivo, 1 h; in short: as §1
Cerebellum [51] = experiment: Drug level in NMRI mouse cerebellum assessed as standard uptake value at 3.7 MBq/mL, iv after 60 mins by gamma counting; conditions: in vivo, 1 h; in short: as §1
[52] = Biodistribution in NMRI mouse spleen/pancreas assessed per gram of tissue at 3.7 MBq/mL, iv after 60 mins by gamma counting; conditions: in vivo, 1 h; in short: as §2
Lung [53] = experiment: Drug level in NMRI mouse lung assessed as standard uptake value at 3.7 MBq/mL, iv after 2 mins by gamma counting; conditions: in vivo; in short: as §1
[54] = Biodistribution in NMRI mouse spleen/pancreas assessed per gram of tissue at 3.7 MBq/mL, iv after 2 mins by gamma counting; conditions: in vivo; in short: as §2

SMILES: Cc1ccc2nc(-c3ccc([18F])cc3)sc2c1
- SUV (Liver [1]): 9.2
- Drug uptake [2]: 5.33%
- Drug uptake (Cerebellum [3]): 0.42%
- SUV [4]: 1.97
- SUV (Kidney [5]): 3.4
- Drug uptake (Liver [6]): 24.8%
- Drug uptake (Intestine [7]): 8.9%
- Drug uptake [8]: 1.3%
- Drug uptake [9]: 0.1%
- SUV (Blood [10]): 0.8
- Drug uptake (Lung [11]): 1.3%
- Drug uptake (Stomach [12]): 1.3%
- SUV (Heart [13]): 0.2
- Drug uptake (Heart [14]): 0.5%
- Drug uptake (Stomach [15]): 1.1%
- Drug uptake (Blood [16]): 1.1%
- Drug uptake (Cerebellum [17]): 0.04%
- Drug uptake (Blood [18]): 2.8%
- Drug uptake (Lung [19]): 0.3%
- Drug uptake (Liver [20]): 51.8%
- Drug uptake (Liver [21]): 24.6%
- Drug uptake [22]: 1.62%
- Drug uptake (Lung [23]): 3.6%
- Drug uptake (Kidney [24]): 3.6%
- SUV (Heart [25]): 2
- SUV (Liver [26]): 4.5
- Drug uptake (Intestine [27]): 19.3%
- Drug uptake (Cerebellum [28]): 0.39%
- Drug uptake [29]: 0.07%
- SUV [30]: 0.1
- Drug uptake (Blood [31]): 2.2%
- Drug uptake (Heart [32]): 0.9%
- SUV (Blood [33]): 0.4
- Drug uptake (Kidney [34]): 5.8%
- Drug uptake (Liver [35]): 12%
- Drug uptake [36]: 0.2%
- Drug uptake (Heart [37]): 0.1%
- Drug uptake (Kidney [38]): 9.3%
- SUV [39]: 0.2
- Drug uptake (Kidney [40]): 2.3%
- SUV (Kidney [41]): 1.4
- Drug uptake (Cerebellum [42]): 5.99%
- Drug uptake (Blood [43]): 5.7%
- Drug uptake (Lung [44]): 14.4%
- Drug uptake [45]: 0.27%
- Drug uptake [46]: 3.3%
- SUV (Cerebellum [47]): 2.21
- SUV [48]: 1.5
- Drug uptake (Heart [49]): 5.4%
- SUV (Lung [50]): 0.5
- SUV (Cerebellum [51]): 0.15
- Drug uptake [52]: 0.4%
- SUV (Lung [53]): 5.3
- Drug uptake [54]: 4%
